Screening results as filed in PubChem BioAssay.
INS-1E ATP HTS – protection of INS-1E cells from cytokine death, primary screen, ATP luminescence, single point | INS-1E cytokine-induced death, 48 h; normalised: neutral wells 0, positive control 100 | protection from cytokine-induced ATP loss, % at 10 µM | hit rate 0.1% among 20,000;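 active = mean replicate protection from cytokine-induced ATP loss at least 50% and at least 75% of replicates each reaching 50%; inconclusive = meets only one of the two criteria, mean or replicate share; inactive = fails both the mean and replicate share criteria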
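Test system: INS-1E rat cells | Quantity: 8000 cells per well | Medium: Phenol-red-free RPMI with 5% fetal bovine serum | Reagent: Cytokine cocktail of IFN-γ, TNF-α and IL-1β | Doses: One compound concentration, pin transfer | Timing: 48 h co-treatment, 10 min post-lysis read | Technique: Luminescent ATP assay (CellTiter-Glo)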
T cruzi HTS – inhibitors of intracellular Trypanosoma cruzi, primary screen, cell-based, plate reader, single point, set 2. intracellular Trypanosoma cruzi in host cells. activity score (inhibition), % at 5.01 µM. hit rate 4.9% among 22,000. AID 651903, 2012; in the data active = activity score above about 55%; inconclusive = no clear call, values can overlap the other calls;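 note: parasites and compound incubated about four days before reading; 0% = median of neutral control wells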
A1 apoptosis 2 – A1 inhibitors via caspase activation, primary screen, cell-based, luminescence, HTS, two replicates; MEF A1-2A-BIM cells, caspase-Glo luminescence, 3 h; percent of clofoctol response, DMSO zero; caspase activation, % (no concentration beside the values); 24,000 tested, under 10 active; in the data active = caspase activation above about 5.9%; inconclusive = no clear call, values can overlap the other calls; inactive = below about 2.2%
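system = A1-2A-BIM-expressing MEF cells | quantity = 2500 MEF cells/well | dosing = 50 nL compound per well, pinned | schedule = overnight cell settling, then 3 h compound exposure, 37 °C | signal = luminescence from DEVD-luciferin Caspase-Glo reagent, 1:1 in 50 mM HEPES, 1 h RT | read-out = Caspase-3/7 activation, seen as rise in luminescence signal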
* = called active by the depositor; ? = inconclusive; · = not tested or not shown. Many of the other results were omitted from the sample, so hits are more common in it than they were.

SMILES	INS-1E ATP HTS	T cruzi HTS	A1 apoptosis 2
C[C@H](CO)N1C[C@H](C)[C@@H](CN(C)CC2CC2)Oc2c(NC(=O)Nc3ccc4c(c3)OCO4)cccc2C1=O	-5	58*	0
C[C@@H]1CN([C@H](C)CO)C(=O)Cc2cc(NC(=O)Nc3ccccc3)ccc2O[C@@H]1CN(C)Cc1ccc(Cl)c(Cl)c1	-26	41	·
C[C@H](CO)N1C[C@H](C)[C@H](CN(C)C(=O)Nc2ccccc2)Oc2ncc(C#Cc3ccc(C(F)(F)F)cc3)cc2C1=O	·	83*	0
Cc1ccc(S(=O)(=O)Nc2ccc3c(c2)CC(=O)N([C@H](C)CO)C[C@H](C)[C@@H](CN(C)S(=O)(=O)c2ccc(Cl)cc2)O3)cc1	·	·	0
COc1ccc(CN(C)C[C@@H]2Oc3ccc(NC(=O)Nc4ccccc4)cc3CC(=O)N([C@@H](C)CO)C[C@H]2C)cc1	·	·	0
Cc1ccc(S(=O)(=O)Nc2ccc3c(c2)CC(=O)N([C@H](C)CO)C[C@H](C)[C@H](CN(C)Cc2ccccc2)O3)cc1	-9	41	-1
C[C@H]1CCCCO[C@H](CN(C)C(=O)Nc2ccc(C(F)(F)F)cc2)[C@@H](C)CN([C@@H](C)CO)C(=O)c2cc(NC(=O)Cc3ccccc3)ccc2O1	·	·	1
COc1ccc(NC(=O)Nc2ccc3c(c2)C(=O)N([C@@H](C)CO)C[C@@H](C)[C@H](CN(C)Cc2ccc(C(F)(F)F)cc2)OCCCC[C@@H](C)O3)cc1	·	·	1
CN(CCO)c1ccc(/C=N/NC(=O)c2ccccc2O)cc1	-32	-3	-3
C[C@@H]1CN([C@H](C)CO)C(=O)c2cccc(NC(=O)CCCCCC(=O)Nc3ccccc3N)c2O[C@H]1CN(C)Cc1ccc(-c2ccccc2)cc1	-7	71*	·
O=C(CCCCCCC(=O)N/N=C\c1ccc(O)c2ccccc12)NO	151*	14	0
O=C(CCCCCCC(=O)Nc1ccccc1O)N/N=C/c1coc2ccccc2c1=O	-1	-19	·
CC(C)=CCC[C@H](C)C/C=N/NC(=O)CCCCCCC(=O)O	0	-14	0
COc1cc(O)cc(OC)c1/C=N/NC(=O)CCCCCC(=O)Nc1ccccc1O	6	-7	1
O=C1C[C@@](C(=O)NCc2ccccc2)(c2ccc([N+](=O)[O-])cc2)[C@@H](c2ccc(CO)cc2I)N1CC12CC3CC(CC(C3)C1)C2	·	·	-1
C[C@@H]1CN([C@@H](C)CO)C(=O)c2cccc(NC(=O)Nc3ccc(C(F)(F)F)cc3)c2O[C@H]1CN(C)S(=O)(=O)c1cccs1	-20	79*	0
C[C@@H]1CN([C@@H](C)CO)C(=O)c2cccc(NC(=O)c3ccncc3)c2O[C@H]1CN(C)Cc1ccccc1	8	79*	·
C[C@H]1CN([C@@H](C)CO)C(=O)c2cc(NS(=O)(=O)c3ccc(Cl)cc3)ccc2O[C@H]1CN(C)Cc1ccc(C(=O)Nc2ccccc2N)cc1	37	73*	·
C[C@@H]1CN([C@@H](C)CO)C(=O)c2cc(NC(=O)Nc3ccc(F)cc3)ccc2O[C@@H](C)CCCCO[C@@H]1CN(C)CC1CCCCC1	·	·	1
C[C@H](CO)N1C[C@H](C)[C@H](CN(C)Cc2ccc(Cl)c(Cl)c2)Oc2c(NC(=O)C3CCCCC3)cccc2C1=O	-41	14	·
COc1ccc(NC(=O)Nc2ccc3c(c2)CC(=O)N([C@H](C)CO)C[C@H](C)[C@H](CN(C)Cc2ccc(Oc4ccccc4)cc2)O3)cc1	-37	32	0
C[C@@H]1CN([C@H](C)CO)C(=O)Cc2cc(NC(=O)Nc3cccc4ccccc34)ccc2O[C@@H]1CN(C)Cc1ccc(Oc2ccccc2)cc1	-16	69*	1
C[C@@H]1CN([C@H](C)CO)C(=O)c2cccc(NS(=O)(=O)c3ccc(Cl)cc3)c2O[C@H]1CN(C)Cc1ccc(C(=O)Nc2ccccc2N)cc1	2	65*	0
COc1ccc(CN(C)C[C@@H]2Oc3c(NC(=O)Nc4ccc(C(F)(F)F)cc4)cccc3C(=O)N([C@H](C)CO)C[C@@H]2C)cc1	-36	81*	-2
COc1ccc(CN(C)C[C@@H]2Oc3ccc(NC(=O)Cc4cn(C)c5ccccc45)cc3CC(=O)N([C@H](C)CO)C[C@H]2C)cc1	-8	65*	0
SMILES	INS-1E ATP HTS	T cruzi HTS	A1 apoptosis 2
O=C(NO)c1cccc(C(=O)N/N=C/c2cccc(O)c2O)c1	-27	1	-6
C[C@@H]1CN([C@@H](C)CO)C(=O)c2cc(NC(=O)Nc3cccc4ccccc34)ccc2O[C@@H]1CN(C)Cc1ccc2c(c1)OCO2	-6	56*	·
O=C(NO)c1ccc(C(=O)N/N=C/c2cccnc2Br)cc1	-10	5	0
C[C@@H]1CN([C@@H](C)CO)C(=O)c2cccc(NC(=O)Nc3ccc4c(c3)OCO4)c2O[C@H]1CN(C)Cc1ccc(C(=O)Nc2ccccc2N)cc1	-1	68*	1
O=C(CCCCCCC(=O)Nc1ccccc1O)N/N=C/[C@H](O)[C@@H](O)[C@H](O)[C@H](O)CO[C@H]1O[C@H](CO)[C@H](O)[C@H](O)[C@H]1O	-8	2	·
C[C@@H]1CN([C@@H](C)CO)C(=O)c2cccc(NC(=O)c3ccncc3)c2O[C@H]1CN(C)CC1CCCCC1	-7	76*	·
C[C@H]1CN([C@@H](C)CO)C(=O)c2cccc(NS(=O)(=O)c3ccc(F)cc3)c2O[C@@H]1CN(C)Cc1ccc(-c2ccccc2)cc1	-7	18	0
C[C@@H]1CN([C@@H](C)CO)C(=O)Cc2cc(NC(=O)CCC(F)(F)F)ccc2O[C@H]1CN(C)Cc1ccc(-c2ccccc2)cc1	·	·	2
Cc1ccc(/C=N/NC(=O)CCCCCC(=O)NO)o1	108*	7	·
Cc1ccccc1/C=N/NC(=O)CCCCCC(=O)O	7	-17	-1
COc1ccc(CN(C)C[C@H]2Oc3ccc(NC(=O)Nc4cccc5ccccc45)cc3CC(=O)N([C@@H](C)CO)C[C@@H]2C)cc1	·	·	-1
COc1ccc([Si](C)(C)[C@@H]2[C@@H](CCn3cc(CCO)nn3)O[C@]3(C(=O)N(c4ccccc4)c4ccccc43)[C@H]2C)cc1	·	·	12*
COc1cc(/C=C/C=N/NC(=O)c2ccccn2)ccc1O	-3	-14	·
COc1ccc(NC(=O)Nc2cccc3c2O[C@H](CN(C)C(=O)Nc2ccc(C(F)(F)F)cc2)[C@H](C)CN([C@H](C)CO)C3=O)cc1	3	1	-1
CC1(C)COC(CCC/C=N/NC(=O)CCCCCCC(=O)NO)OC1	·	·	1
O=C(N/N=C/c1c(O)cc(O)cc1O)c1ccccc1O	-13	-4	-7
O=C(N/N=C/c1c(O)ccc2ccccc12)c1ccccc1O	·	·	-5
C[C@@H]1CN([C@@H](C)CO)C(=O)c2cccc(NC(=O)c3cnccn3)c2O[C@H]1CN(C)Cc1ccc(C(F)(F)F)cc1	-1	15	-2
COc1ccc(Br)c(/C=N/NC(=O)CCCCC(=O)NO)c1	·	·	0
C[C@@H]1CN([C@H](C)CO)C(=O)c2cccc(NC(=O)Nc3cccc4ccccc34)c2O[C@@H]1CN(C)Cc1ccc(C(=O)Nc2ccccc2N)cc1	·	·	0
C[C@H]1CCCCO[C@@H](CN(C)CC2CCCCC2)[C@@H](C)CN([C@@H](C)CO)C(=O)c2cc(NC(=O)Nc3ccc(C(F)(F)F)cc3)ccc2O1	·	·	2
C[C@H]1CN([C@@H](C)CO)C(=O)c2cccc(NC(=O)NC3CCCCC3)c2O[C@H]1CN(C)Cc1ccc(C(=O)Nc2ccccc2N)cc1	-19	60*	·
